# From PubChem BioAssay
# Platelet DG rel = platelet dense granule release activity. human platelet-rich plasma, SFLLRN dense granule ATP release, luminescence. 300,000 tested, 0.22% active. inhibition, %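 (compounds screened at 7.5 µM in platelet-rich plasma)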;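 active = mean replicate score, as percent of positive control, at or above 50; inconclusive = mean below 50 but at least one replicate at or above 50; inactive = mean and every replicate below 50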
# RanGTP-Imp inh = inhibitors of RanGTP-importin-beta interaction, primary screen, biochemical, FRET, CFP-Ran, YFP-importin-beta, homogeneous | cell-free CFP-Ran/YFP-importin-beta FRET ratio | inhibition, % (concentration not given with the values) | 300,000 tested, 1.1% active | AID 2216;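 active = more than half of the replicate wells show a fall in the fluorescence ratio signal beyond about 16%, limit read from the data, passing the limit was not always enough; inconclusive = exactly half of the replicate wells pass the set limit; inactive = fewer than half of replicates pass the limit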;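 note: 0% = DMSO wells and 100% = Ran loaded with GDP instead of GTP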
# Rce1 inh = yeast Ras-converting enzyme inhibition. Q03530. yeast membranes, quenched prenylated peptide cleavage fluorescence. calls only. 290,000 tested, 0.27% active;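 active = fall in fluorescence gain of 50% or more versus controls, with final raw signal at or below 3038400; inconclusive = same 50% fall but final raw signal above 3038400; inactive = fall in fluorescence gain under 50%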;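 note: plate controls were neutral control wells for no effect and wells lacking membranes for full effect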
# Target sequence (Q03530 whole entry, looked up): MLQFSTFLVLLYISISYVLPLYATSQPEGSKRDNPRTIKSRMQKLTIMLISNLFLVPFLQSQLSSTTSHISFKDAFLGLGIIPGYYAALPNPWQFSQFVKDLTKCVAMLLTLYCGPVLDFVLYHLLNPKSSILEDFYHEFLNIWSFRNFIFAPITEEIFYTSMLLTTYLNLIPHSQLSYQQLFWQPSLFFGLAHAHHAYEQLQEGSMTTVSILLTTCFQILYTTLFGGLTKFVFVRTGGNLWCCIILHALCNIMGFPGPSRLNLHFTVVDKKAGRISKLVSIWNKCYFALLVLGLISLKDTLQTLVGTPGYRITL
# Runt-SMMHC FRET = blocks binding of human RUNX1 Runt domain to CBFb-SMMHC; Cerulean-Runt/Venus-CBFb-SMMHC FRET ratio 530/480, 1 h; inhibition, % at 20 µM; 220,000 tested, 0.74% active; AID 1434;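 active = mean inhibition across duplicate retests at 20 µM reaching about 50%, limit read from the data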;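 note: 0% = DMSO wells and 100% = wells with excess untagged CBFb-SMMHC; inhibitors lower the FRET ratio by blocking Runt binding to CBFb-SMMHC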
# Runt-CBFb FRET = blocks binding of human RUNX1 Runt domain to CBFb | Q01196+Q13951 | Cerulean-Runt/Venus-CBFb FRET ratio 530/480, 1 h | inhibition, % at 20 µM | 220,000 tested, 0.46% active | AID 1496;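 active = inhibition over about 50% at 20 µM in the single-dose screen, limit read from the data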;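 note: 0% = DMSO wells and 100% = excess unlabeled CBFb competitor control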
#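 Doses: 20 µM compound in 1% DMSO | Material: Cerulean-labeled Runt domain protein | Amount: Each fluorescent fusion protein 100 nM | Schedule: Two 1 h room-temperature incubations shielded from light | Measured by: FRET fluorescence | Evaluation: Loss of energy transfer signal | Controls: Unlabeled CBFb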
# Active calls of the source: *; i = inactive; ? = inconclusive; nt = not tested or not shown; + = active, no number. An excerpt weighted towards active compounds, which were near 1.8% of everything screened.
SMILES,Platelet DG rel,RanGTP-Imp inh,Rce1 inh,Runt-SMMHC FRET,Runt-CBFb FRET
CN1CCc2c(sc3nc(SCC(=O)NCc4ccco4)n(-c4ccccc4)c(=O)c23)C1,13,25*,i,nt,nt
CCOc1ccc(-c2c(C(=O)N/N=C/c3ccc(Cl)cc3)nnn2-c2nonc2N)cc1,24,-6,i,nt,nt
COCCNC(=O)c1cc2c(=O)n3cccc(C)c3nc2n(Cc2ccncc2)c1=N,17,192*,?,40,12
CCCC[C@@H]1CNC(=S)N1CCc1cccc2ccccc12,-1,0,+,-1,-1
COc1cccc2cc(C(=O)NNC(=O)c3ccc(Br)cc3)c(=O)oc12,-1,5,i,-1,2
CCN1/C(=C2/SC(=S)N(NC(C)=O)C2=O)Sc2ccc(OC)cc21,-4,34*,i,nt,nt
Cc1nnc(SCC(=O)NC(C)(C)C)n1NCc1cccc(Br)c1,4,0,i,nt,nt
Cc1cc(C)nc(SCC(=O)c2ccc(F)cc2)n1,18,3,nt,nt,nt
CN(CCc1cnn(C)c1)Cc1nc(CC2CC2)no1,-1,0,i,-1,-2
CC1(C)CC2CC(C)(CN2S(=O)(=O)c2cccc(C(=O)OCC(N)=O)c2)C1 (stereo not given),-2,0,i,nt,nt
CCCCNC(=S)NNC(=O)CCn1cc(C)cn1,0,6,+,-2,-1
CC(=O)N1CCC2(CC1)C(C#N)=C(N)Oc1c2sc2nc(C)cc(C)c12,0,?,i,2,1
O=c1c2ccccc2cnn1-c1nc2ccccc2[nH]1,74*,-1,i,0,-2
Cc1cccc(NC(=O)c2cc(S(=O)(=O)N3CCCCC3)c[nH]2)c1C,22,7,+,nt,nt
COc1cc(SC)ccc1C(=O)NNC(=O)c1cc(C)oc1C,58*,2,i,nt,nt
O=c1cc(-c2ccc(O)cc2)oc2cc(O)c(C3OC(CO)C(O)C(O)C3O)c(O)c12 (stereo not given),0,7,nt,87*,38
Cc1cc2c(C)cc(=O)oc2c2c1NCCC2,-5,10,i,60*,17
FC(F)(F)c1cc(-c2cccs2)nc2cc(-c3ccccc3)nn12,-2,46*,i,-3,2
CC(C)CC(OC(=O)c1nsc(Cl)c1Cl)C(=O)NC1CCCC1 (stereo not given),-4,-2,nt,nt,nt
Cc1ccc(S(=O)(=O)CC(=O)N2CCN(c3ccccc3F)CC2)cc1,-12,3,+,nt,nt
NC(=O)c1cc(S(=O)(=O)Nc2ccc(OC(F)(F)F)cc2)cs1,0,0,i,nt,nt
COc1ccc(-c2nc3ccccc3nc2-c2ccccc2)cc1,0,-1,nt,1,1
CC(C)(O)C1Cc2cc(/C=C/C(=O)O)c(O)cc2O1 (stereo not given),-4,-3,i,63*,32
CN(C)CCCOC(=O)c1sc2ccccc2c1Cl,-7,-3,nt,-1,1
CCOC(=O)C1=C(N)Oc2c(oc(CO)cc2=O)C1c1ccc(F)cc1 (stereo not given),-9,2,i,2,-3
SMILES,Platelet DG rel,RanGTP-Imp inh,Rce1 inh,Runt-SMMHC FRET,Runt-CBFb FRET
C/C(CC1(O)C(=O)Nc2ccccc21)=N\O (stereo not given),6,-2,+,0,0
C[C@H]1COc2c(N3CCN(C)CC3)c(F)cc3c(=O)c(C(=O)O)cn1c23,3,-1,+,-7,0
Cc1ccc(C)c(NC(=O)CCOc2ccccc2)c1,2,3,i,nt,nt
CNC(=O)c1c(NC(=O)c2ccc(S(=O)(=O)N3CCCC3)cc2)sc2c1CCN(C(C)C)C2,-8,13,i,nt,nt
COc1ccc(OC)c(/C=N/c2oc(-c3ccco3)c(-c3ccco3)c2C#N)c1,6,3,+,-18,5
Cc1ccsc1C1NC(=O)c2c(sc3c2CCN(C)C3)N1 (stereo not given),-55,132*,i,73*,106*
CCn1c(COc2cccc(OC)c2)nnc1SCC(=O)NC1CCCC1,10,8,i,nt,nt
O=C(Nc1c2ccccc2nc2ccccc12)C(Cl)(Cl)Cl,-13,135*,i,-14,12
COc1ccc(C2C3=C(CCCC3=O)N(CC(=O)O)C3=C2C(=O)CCC3)cc1Cl,1,112*,i,nt,nt
